Laboratory results taken from ChEMBL document CHEMBL2311492, “Small molecule amides as potent ROR-γ selective modulators” (Bioorg Med Chem Lett, 2013).
In brackets after ≈: the same amount, converted by molar mass. Activity calls are given as the source filed them. The rule behind the calls is not given here.

What was measured:
[1] = target: T1, Nuclear receptor ROR-gamma (Homo sapiens, UniProt P51449); assay: Displacement of [3H]-T0903017 from GST-tagged ROR-gamma (unknown origin) after 20 hrs
T1 sequence (P51449 whole entry): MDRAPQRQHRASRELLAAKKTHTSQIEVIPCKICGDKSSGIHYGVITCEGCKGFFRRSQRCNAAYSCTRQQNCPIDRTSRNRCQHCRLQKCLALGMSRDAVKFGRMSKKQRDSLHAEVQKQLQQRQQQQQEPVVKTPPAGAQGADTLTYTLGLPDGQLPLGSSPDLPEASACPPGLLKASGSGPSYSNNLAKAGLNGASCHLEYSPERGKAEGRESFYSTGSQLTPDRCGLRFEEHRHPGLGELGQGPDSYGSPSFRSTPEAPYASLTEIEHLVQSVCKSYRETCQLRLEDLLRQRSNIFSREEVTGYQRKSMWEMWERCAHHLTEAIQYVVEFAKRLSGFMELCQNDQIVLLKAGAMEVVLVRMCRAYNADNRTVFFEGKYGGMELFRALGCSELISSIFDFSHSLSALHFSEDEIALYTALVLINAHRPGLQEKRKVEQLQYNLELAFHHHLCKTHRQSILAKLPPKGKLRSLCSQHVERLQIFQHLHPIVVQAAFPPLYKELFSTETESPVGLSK

Cytochrome P450 2C9 = Cytochrome P450 2C9 (Homo sapiens, UniProt P11712); assay: Inhibition of CYP2C9 (unknown origin) at 10 uM; format: ADME
[2] = Solubility of the compound in phosphate buffered saline at 100 uM at pH 7.4 after 20 hrs; format: physicochemical; conditions: buffer, pH 7.4, 20 h
In short: (§1)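 100 µM compound solutions shaken at room temperature for 20 hr in PBS pH 7.4 or sodium citrate buffer pH 5.0; dissolved concentration reported in µM.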

Cytochrome P450 2D6 = Cytochrome P450 2D6 (Homo sapiens, UniProt P10635); assay: Inhibition of CYP2D6 (unknown origin) at 10 uM; format: ADME
Cytochrome P450 3A4 = Cytochrome P450 3A4 (Homo sapiens, UniProt P08684); assay: Inhibition of CYP3A4 (unknown origin) at 10 uM; format: ADME
[3] = Solubility of the compound in sodium citrate buffer at 100 uM at pH 5 after 20 hrs; format: physicochemical; conditions: pH 5, 20 h; in short: as §1
Cytochrome P450 1A2 = target: T2, Cytochrome P450 1A2 (Homo sapiens, UniProt P05177); assay: Inhibition of CYP1A2 (unknown origin) at 10 uM; format: ADME
T2 sequence (P05177 whole entry): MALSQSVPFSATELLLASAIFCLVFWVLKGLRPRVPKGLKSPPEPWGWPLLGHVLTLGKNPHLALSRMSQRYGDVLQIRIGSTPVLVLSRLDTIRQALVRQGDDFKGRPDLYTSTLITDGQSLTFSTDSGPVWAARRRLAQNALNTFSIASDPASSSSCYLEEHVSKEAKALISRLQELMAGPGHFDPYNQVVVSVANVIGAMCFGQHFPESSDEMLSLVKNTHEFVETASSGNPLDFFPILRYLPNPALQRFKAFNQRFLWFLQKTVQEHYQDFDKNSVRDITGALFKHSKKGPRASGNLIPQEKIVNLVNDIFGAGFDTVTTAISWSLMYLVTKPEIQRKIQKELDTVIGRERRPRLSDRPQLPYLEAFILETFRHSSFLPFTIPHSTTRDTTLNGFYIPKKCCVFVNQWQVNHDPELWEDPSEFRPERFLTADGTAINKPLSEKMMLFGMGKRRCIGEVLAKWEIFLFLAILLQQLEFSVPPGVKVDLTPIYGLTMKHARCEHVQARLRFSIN

[4] = Plasma concentration in C57Bl6 mouse at 10 mg/kg, ip after 6 hrs; format: ADME, organism-based; set-up: dose 10 mg/kg, route intraperitoneal
Brain = assay: Brain penetration in C57Bl6 mouse brain at 10 mg/kg, ip after 6 hrs; format: ADME, organism-based; set-up: dose 10 mg/kg, route intraperitoneal; conditions: in vivo
[5] = target: T3, Bile acid receptor (Homo sapiens) (UniProt Q96RI1); assay: Modulation of FXR (unknown origin)
T3 sequence (whole entry): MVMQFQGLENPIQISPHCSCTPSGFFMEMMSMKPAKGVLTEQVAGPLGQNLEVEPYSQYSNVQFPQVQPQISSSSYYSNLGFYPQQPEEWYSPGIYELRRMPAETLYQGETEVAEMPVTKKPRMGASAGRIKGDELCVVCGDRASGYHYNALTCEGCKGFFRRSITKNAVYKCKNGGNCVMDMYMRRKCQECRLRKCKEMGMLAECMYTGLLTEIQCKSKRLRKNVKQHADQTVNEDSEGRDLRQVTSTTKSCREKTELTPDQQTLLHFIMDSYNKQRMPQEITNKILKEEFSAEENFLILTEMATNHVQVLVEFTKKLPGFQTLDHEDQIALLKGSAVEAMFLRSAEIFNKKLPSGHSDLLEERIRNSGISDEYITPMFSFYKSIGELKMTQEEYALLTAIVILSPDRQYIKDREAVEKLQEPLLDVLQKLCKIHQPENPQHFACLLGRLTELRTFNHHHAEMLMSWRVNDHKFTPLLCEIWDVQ

[6] = Drug level in C57Bl6 mouse brain at 10 mg/kg, ip after 6 hrs; format: ADME, organism-based; set-up: dose 10 mg/kg, route intraperitoneal; conditions: read-out: Drug uptake
[7] = target: T4, Oxysterols receptor LXR-alpha (Homo sapiens) (UniProt Q13133); assay: Modulation of LXR-alpha (unknown origin)
T4 sequence (whole entry): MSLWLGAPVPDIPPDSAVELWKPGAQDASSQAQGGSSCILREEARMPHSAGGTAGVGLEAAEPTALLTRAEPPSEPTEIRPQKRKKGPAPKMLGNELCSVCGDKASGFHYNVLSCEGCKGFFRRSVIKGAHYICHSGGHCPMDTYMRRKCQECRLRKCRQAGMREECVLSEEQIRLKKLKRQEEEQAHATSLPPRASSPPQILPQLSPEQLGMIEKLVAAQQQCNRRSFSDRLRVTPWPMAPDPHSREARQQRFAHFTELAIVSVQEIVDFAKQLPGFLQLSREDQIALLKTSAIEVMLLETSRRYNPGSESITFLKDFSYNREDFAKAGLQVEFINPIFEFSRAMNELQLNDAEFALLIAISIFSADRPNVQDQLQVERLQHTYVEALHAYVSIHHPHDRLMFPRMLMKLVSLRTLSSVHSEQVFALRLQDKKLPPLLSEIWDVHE

Sequence of Cytochrome P450 2D6 (P10635 whole entry): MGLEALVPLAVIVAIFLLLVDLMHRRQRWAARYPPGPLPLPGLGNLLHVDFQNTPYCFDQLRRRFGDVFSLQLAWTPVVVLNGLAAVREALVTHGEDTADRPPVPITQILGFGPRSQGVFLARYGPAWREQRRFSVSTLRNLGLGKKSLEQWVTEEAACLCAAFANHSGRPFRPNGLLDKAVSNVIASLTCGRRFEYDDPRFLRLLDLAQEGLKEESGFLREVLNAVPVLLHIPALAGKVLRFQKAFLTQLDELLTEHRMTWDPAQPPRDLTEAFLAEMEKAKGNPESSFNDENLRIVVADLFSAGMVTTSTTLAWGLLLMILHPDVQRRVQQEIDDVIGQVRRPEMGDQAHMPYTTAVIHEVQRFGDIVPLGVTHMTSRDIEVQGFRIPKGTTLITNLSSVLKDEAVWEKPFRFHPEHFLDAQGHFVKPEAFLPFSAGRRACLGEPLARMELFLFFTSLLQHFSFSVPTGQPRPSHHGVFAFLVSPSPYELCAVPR
Sequence of Cytochrome P450 3A4 (P08684 whole entry): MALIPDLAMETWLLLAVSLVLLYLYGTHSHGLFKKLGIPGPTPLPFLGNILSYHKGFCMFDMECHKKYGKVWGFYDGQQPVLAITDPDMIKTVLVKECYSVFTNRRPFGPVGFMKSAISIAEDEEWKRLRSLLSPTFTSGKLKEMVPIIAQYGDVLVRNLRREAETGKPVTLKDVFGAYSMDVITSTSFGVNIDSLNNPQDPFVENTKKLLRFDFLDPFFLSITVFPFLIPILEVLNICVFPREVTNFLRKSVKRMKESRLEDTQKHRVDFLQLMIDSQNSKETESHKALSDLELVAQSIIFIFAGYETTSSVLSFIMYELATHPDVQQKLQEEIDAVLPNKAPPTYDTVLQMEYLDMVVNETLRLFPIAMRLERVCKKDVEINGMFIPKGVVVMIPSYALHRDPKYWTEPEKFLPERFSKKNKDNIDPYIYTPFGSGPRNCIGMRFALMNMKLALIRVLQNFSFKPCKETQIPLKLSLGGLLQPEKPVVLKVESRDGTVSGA
Sequence of Cytochrome P450 2C9 (P11712 whole entry): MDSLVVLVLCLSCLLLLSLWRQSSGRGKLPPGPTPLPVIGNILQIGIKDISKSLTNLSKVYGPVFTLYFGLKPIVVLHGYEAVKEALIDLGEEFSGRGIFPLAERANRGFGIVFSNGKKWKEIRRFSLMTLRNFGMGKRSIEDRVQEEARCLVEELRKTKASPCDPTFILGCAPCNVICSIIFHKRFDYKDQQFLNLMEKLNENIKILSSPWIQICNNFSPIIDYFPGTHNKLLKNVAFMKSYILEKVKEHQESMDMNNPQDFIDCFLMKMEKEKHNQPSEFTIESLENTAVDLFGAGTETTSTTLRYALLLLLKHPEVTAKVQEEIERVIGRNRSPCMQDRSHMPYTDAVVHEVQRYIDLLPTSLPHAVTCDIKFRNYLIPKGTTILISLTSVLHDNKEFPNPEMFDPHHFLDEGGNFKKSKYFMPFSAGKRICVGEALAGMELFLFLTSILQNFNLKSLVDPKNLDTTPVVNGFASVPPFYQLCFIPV

IC50 [1] | inhibition (INH) (Cytochrome P450 2C9) [%] | solubility [2] [µM] | inhibition (INH) (Cytochrome P450 2D6) [%] | inhibition (INH) (Cytochrome P450 3A4) [%] | solubility [3] [µM] | inhibition (INH) (Cytochrome P450 1A2) [%] | SMILES | also measured
Not Active |  |  |  |  |  |  | COc1ccc(C(CC(=O)N2CCCC2)c2c(O)cc(OC)cc2OC)cc1 (stereo not drawn) | 
 | 65 | 18 (≈ 7.7 µg/mL) | -7 | 75 | 19.5 (≈ 8.34 µg/mL) | 4 | COc1ccc(C(CC(=O)N2CC(C)CC(C)C2)c2c(O)cc(OC)cc2OC)cc1 (stereo not drawn) | 
 | 92 | 15.6 (≈ 6.89 µg/mL) | 15 | 97 | 15.2 (≈ 6.71 µg/mL) | 3 | COc1cc(O)c(C(CC(=O)N2CC(C)CC(C)C2)c2ccc3c(c2)OCO3)c(OC)c1 (stereo not drawn) | concentration at 6 h [4]: 300 nM; Drug uptake (Brain): 260%; Activity [5]: inactive; concentration at 6 h [6]: 780 nM; Activity [7]: inactive
 | 53 | 12.7 (≈ 5.43 µg/mL) | -11 | 70 | 6 (≈ 2.57 µg/mL) | -22 | COc1cc(O)c(C(CC(=O)N2CC(C)CC(C)C2)c2ccccc2OC)c(OC)c1 (stereo not drawn) | 
Not Active |  |  |  |  |  |  | COc1ccc(C(CC(=O)N2CCCCC2)c2c(O)cc(OC)cc2OC)cc1 (stereo not drawn) | 
Not Active |  |  |  |  |  |  | COc1ccc(C(CC(=O)NC2CCCC2)c2c(O)cc(OC)cc2OC)cc1 (stereo not drawn) | 
Not Active |  |  |  |  |  |  | COc1ccc(C(CC(=O)N2CCOCC2)c2c(O)cc(OC)cc2OC)cc1 (stereo not drawn) | 
Not Active |  |  |  |  |  |  | COc1ccc(C(CC(=O)NCc2ccccc2)c2c(O)cc(OC)cc2OC)cc1 (stereo not drawn) | 
